Measurements pooled from the literature.
Target: Serine/threonine-protein kinase PLK2 (PLK2, Homo sapiens, UniProt Q9NYY3)

`F[C@@H]1CCN(c2nccc(-c3cnn4ncccc34)n2)C1` gave a remaining binding of 100% (binding; 1 µM).
With `CS(=O)(=O)NCC[C@H](NC(=O)c1cncc2c1cnn2-c1ccc(F)cc1)c1ccnc(S(C)(=O)=O)c1` the remaining binding was 100% (cell-free assay, competition with immobilised ligand; 1 µM).
The remaining binding of `CN(c1nccc(-c2cnn3ncccc23)n1)C1CC1` is reported as 88% (binding; 1 µM).
`O=C(Nc1c[nH]nc1C(=O)NC1CCNCC1)c1cc(F)cc(F)c1` gave a remaining binding of 92% (binding, competition with immobilised ligand; 1 µM).
For `c1cnn2ncc(-c3ccnc(N4CCC45COC5)n3)c2c1`, the remaining binding was 87% (binding; 1 µM).
The remaining binding of `Cc1cnc(Nc2ccc(C(=O)N3CCC(N4CCCC4)CC3)cc2)nc1-c1cc2ccccc2s1` is reported as 52% (binding, competition with immobilised ligand; 1 µM).
For `CNC(=O)[C@@H]1CC[C@@H](n2c(-c3ccc4cnccc4c3)nc3ccc(C(=O)NCc4cccc(C(N)=O)c4)cc32)C1`, the remaining binding was 96% (binding, competition with immobilised ligand; 1 µM).
The remaining binding of `N#Cc1ccc(Nc2ccc3[nH]c(=O)[nH]c3c2)c(Cl)c1` is reported as 86% (cell-free assay, competition with immobilised ligand; 1 µM).
`CC1CCCN1c1nccc(-c2cnn3ncccc23)n1` (centres unmarked) gave a remaining binding of 100% (binding; 1 µM).
With `Nc1ncc2c(n1)-c1c([nH]c3ccc(C#CC4CC4)cc13)CCCC2` the remaining binding was 91% (binding, competition with immobilised ligand; 1 µM).
With `CCS(=O)(=O)c1cc2cc(C[C@@](O)(CC(C)(C)c3ccc(F)cc3C(N)=O)C(F)(F)F)[nH]c2cn1` the remaining binding was 100% (cell-free assay, competition with immobilised ligand; 1 µM).
With `C[C@H]1CCN(c2nccc(-c3cnn4ncccc34)n2)C1` the remaining binding was 91% (binding; 1 µM).
`O=C(c1ccc(Nc2ncc(Cl)c(-c3ccc(Cl)s3)n2)cc1)N1CCC(N2CCCC2)CC1` has a remaining binding of 47% (binding, competition with immobilised ligand; 1 µM).
With `COc1cnc(Nc2cccc(S(N)(=O)=O)c2)nc1N1CCN(c2ccccc2)CC1` the remaining binding was 94% (binding, competition with immobilised ligand; 1 µM).
`NS(=O)(=O)c1cc(NC(=O)C2(c3ccccc3Cl)CC2)ccc1Oc1cccc(Cl)c1` has a remaining binding of 84% (cell-free assay, competition with immobilised ligand; 1 µM).
With `FC(F)(F)Oc1cccc(-c2cnc3ccc(-c4ccncc4)nn23)c1` the remaining binding was 77% (cell-free assay, competition with immobilised ligand; 5 µM).
`Cc1nc(C2CCN(C(=O)c3ccc(OC(F)(F)F)cc3N)CC2)c2ncc(N3CCN(C)CC3)cc2n1` gave a remaining binding of 74% (cell-free assay, competition with immobilised ligand; 1 µM).
With `O=C(NCCCN1CCOCC1)c1ccc(Nc2nccc(-c3cc4ccccc4s3)n2)cc1` the remaining binding was 44% (binding, competition with immobilised ligand; 1 µM).
`CN(C)c1nccc(-c2cnn3ncccc23)n1` has a remaining binding of 100% (binding; 1 µM).
With `CN(C)CC#Cc1ccc(OCCCc2sc(N3CCc4cccc(C(=O)Nc5nc6ccccc6s5)c4C3)nc2C(=O)O)c(F)c1` the remaining binding was 94% (cell-free assay, competition with immobilised ligand; 1 µM).
